Measured values as given in ChEMBL document CHEMBL1145131, “Structure-based design, synthesis, and biological evaluation of irreversible human rhinovirus 3C protease inhibitors. 8. Pharmacological optimization of orally bioavailable 2-pyridone-containing peptidomimetics” (J Med Chem, 2003).
In brackets after ≈: the same amount, converted by molar mass.

Assays:
[1] = target: T1, Human rhinovirus A protease (Human rhinovirus sp.) (UniProt Q4U254);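 note: inhibition of the human rhinovirus 3C protease enzyme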
T1 sequence (whole entry): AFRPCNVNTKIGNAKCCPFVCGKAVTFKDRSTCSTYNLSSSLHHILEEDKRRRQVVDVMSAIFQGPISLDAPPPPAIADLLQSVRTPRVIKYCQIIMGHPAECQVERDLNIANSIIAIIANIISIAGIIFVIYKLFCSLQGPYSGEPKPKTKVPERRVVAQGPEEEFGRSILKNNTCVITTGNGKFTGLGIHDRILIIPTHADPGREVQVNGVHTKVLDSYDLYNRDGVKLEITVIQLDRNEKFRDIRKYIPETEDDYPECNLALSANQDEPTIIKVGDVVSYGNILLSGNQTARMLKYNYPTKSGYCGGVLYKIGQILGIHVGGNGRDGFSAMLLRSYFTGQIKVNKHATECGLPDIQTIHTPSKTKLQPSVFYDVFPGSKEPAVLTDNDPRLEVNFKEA

[2] = tested on: Enterovirus; test: In vitro anti-rhinoviral activity against human rhinovirus serotypes 2,3,9,14,16,25 and 39; format: functional, organism-based
[3] = Compound was tested in vitro for loss of compound after 30 min exposure to liver microsomes of human at 25 uM concentration; format: ADME, organism-based; details: read-out: Metabolism
Method in brief: (§1)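 Pooled liver microsomes (dog, monkey or human; 1 mg/mL, 6–8 livers) with 2 mM NADPH in 100 mM potassium phosphate, pH 7.4, preincubated 1 min at 37 °C. Started with 25 μM compound, run 30 min, quenched with acetonitrile. Time-zero controls quenched before compound addition. Remaining compound by reversed-phase HPLC at 215 nm. Reported as % metabolized.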

[4] = Thermodynamic aqueous solubility was determined; format: physicochemical; details: buffer
Method in brief: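 1–2 mg compound stirred in 1 mL of pH 7.0, 50 mM phosphate buffer at room temperature for 4 h. Filtered through a 0.45 μm filter. Filtrate concentration determined by HPLC against a standard of known concentration.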

[5] = tested on: Caco-2; details: Homo sapiens
[6] = Compound was tested in vitro for loss of compound after 30 min exposure to liver microsomes of dog at 25 uM concentration; format: ADME, organism-based, Canis lupus familiaris; details: read-out: Metabolism
Method in brief: as §1

[7] = Compound was tested for plasma concentration in dogs 7 hours after oral administration (30 mg/kg); format: ADME, organism-based, Canis lupus familiaris; details: dog
Method in brief: (§2)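 Male beagle dogs (BW ~9.3 kg, n = 3), single oral dose of 30 mg/kg. Vehicle was 80:20 propylene glycol:sterile water (15.0 mg/mL) or, in some studies, a 0.5% carboxymethyl cellulose suspension. Blood sampled up to 24 h. Plasma level at 7 h determined by LCMS. Noncompartmental analysis of individual concentration-time profiles.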

[8] = Half-life upon exposure to human plasma; format: ADME, organism-based
Method in brief: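 Pooled heparinized human plasma (10 donors) or 100 mM potassium phosphate pH 7.4 buffer (n = 3 each), spiked to final 25 μM compound from acetonitrile stock. Incubated at 37 °C for 1–3 h with regular sampling. Protein precipitated with acetonitrile, then LC quantification against a 0.05–40 μg/mL standard curve. Half-life by linear regression of mean concentration-time data.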

[9] = tested on: Enterovirus; test: In vitro antirhinoviral activity against human rhinovirus serotypes 2, 3, 9, 14, 16 and 39 (mean)
[10] = Compound was tested for plasma concentration in CM-monkeys 7 hours after oral administration (50 mg/kg); format: ADME, organism-based, Macaca fascicularis; details: cynomolgus monkey
Method in brief: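 Male CM-monkeys (BW ~3.9 kg, n = 3), single oral dose of 50 mg/kg in 80:20 propylene glycol:sterile water at 15.0 mg/mL. Blood sampled periodically up to 24 h post-dose. Plasma concentration at 7 h measured by LCMS. Parameters from noncompartmental analysis of individual concentration-time data.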

[11] = Compound was tested in vitro for loss of compound after 2 hours exposure to hepatocytes of monkey at 5 uM concentration; format: ADME, cell-based, Hepatocyte; details: simiiformes, read-out: Metabolism
[12] = Compound was tested for plasma concentration in dogs 7 hours after oral administration (30 mg/kg) in experiment 2; format: ADME, organism-based, Canis lupus familiaris; details: dog
Method in brief: as §2

[13] = Compound was tested in vitro for loss of compound after 2 hours exposure to hepatocytes of human at 25 uM concentration; format: ADME, organism-based, Hepatocyte; details: read-out: Metabolism
[14] = Compound was tested in vitro for loss of compound after 2 hours exposure to hepatocytes of dog at 25 uM concentration; format: ADME, organism-based, Canis lupus familiaris, Hepatocyte; details: read-out: Metabolism
[15] = Compound was tested for plasma concentration in dogs 7 hours after oral administration (30 mg/kg) in experiment 1; format: ADME, organism-based, Canis lupus familiaris; details: dog
Method in brief: as §2

[16] = Compound was tested in vitro for loss of compound after 30 min exposure to liver microsomes of monkey at 25 uM concentration; format: ADME, Microsome; details: simiiformes, read-out: Metabolism
Method in brief: as §1

[17] = tested on: Enterovirus; test: In vitro antirhinoviral activity against human rhinovirus serotypes 9,14 and 25; format: functional, organism-based
[18] = Compound was tested for human plasma protein binding; format: ADME, cell-free
Method in brief: (§3)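 Ultrafiltration binding. Compound added from 1 mM and 0.1 mM stocks into heparinized dog or human plasma or pH 7.4 phosphate buffer, giving final 1 and 10 μM. Incubated 1 h at 37 °C, then centrifugal ultrafiltration. Filtrate and whole plasma quantified by LCMS with internal standard. % free = filtrate/whole plasma × 100. Three replicates per species per concentration.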

[19] = organism: Canis familiaris; test: Compound was tested for plasma protein binding of dog; format: ADME, organism-based, Canis lupus familiaris
Method in brief: as §3

[20] = Compound was tested in vitro for loss of compound after 2 hours exposure to hepatocytes of monkey at 25 uM concentration; format: ADME, cell-based, Hepatocyte; details: simiiformes, read-out: Metabolism
[21] = Compound was tested in vitro for loss of compound after 4 hours exposure to hepatocytes of dog at 25 uM concentration; format: ADME, organism-based, Canis lupus familiaris, Hepatocyte; details: read-out: Metabolism
[22] = Compound was tested in vitro for loss of compound after 4 hours exposure to hepatocytes of monkey at 25 uM concentration; format: ADME, cell-based, Hepatocyte; details: simiiformes, read-out: Metabolism
[23] = Compound was tested in vitro for loss of compound after 4 hours exposure to hepatocytes of human at 25 uM concentration; format: ADME, organism-based, Hepatocyte; details: read-out: Metabolism
[24] = tested on: Enterovirus; test: In vitro antirhinoviral activity mean against human rhinovirus serotypes 2, 3, 9, 14, 16 and 25

SMILES	K obs / 1 [1] [M⁻¹ s⁻¹]	EC50 [2] [nM]	metabolised at 0.5 h, 25 µM [3] [%]	solubility thermodynamic [4] [µg/mL]	Papp [5]	metabolised at 0.5 h, 25 µM [6] [%]	half-life [8] [min]	further results
C#CC[C@@H](C(=O)N[C@H](/C=C/C(=O)OCC(C)(C)C)C[C@@H]1CCNC1=O)n1cccc(NC(=O)c2cc(C)on2)c1=O	128000	276	–	–	–	–	–	–
C#CC[C@@H](C(=O)N[C@H](/C=C/C(=O)OC(C)(C)C)C[C@@H]1CCNC1=O)n1cccc(NC(=O)c2cc(C)on2)c1=O	60500	361	–	–	–	–	–	–
CC[C@@H](C(=O)N[C@H](/C=C/C(=O)OC1CCCCCC1)C[C@@H]1CCNC1=O)n1cccc(NC(=O)c2cc(C)on2)c1=O	15000	–	–	–	–	–	–	–
CC[C@@H](C(=O)N[C@H](/C=C/C(=O)OCC(C)(C)C)C[C@@H]1CCNC1=O)n1cccc(NC(=O)c2cc(C)on2)c1=O	38200	310	–	–	–	–	–	–
C#CC[C@@H](C(=O)N[C@H](/C=C/C(=O)OC1CCC1)C[C@@H]1CCNC1=O)n1cccc(NC(=O)c2cc(C)on2)c1=O	207000	90	52	25 (≈ 45.5 µM)	14 10e-6 cm s-1	53	198	concentration at 7 h [7]: 73 nM
CCOC(=O)c1ccc(OCCC2CCN(c3ccc(C)nn3)CC2)cc1 [PIRODAVIR]	–	–	–	–	–	–	–	EC50 [9]: 31 nM
CCOC(=O)/C=C/[C@H](C[C@@H]1CCNC1=O)NC(=O)[C@H](CC)n1cccc(NC(=O)c2cc(C)on2)c1=O	170000	47	61	38 (≈ 74 µM)	5 10e-6 cm s-1	37	336	concentration at 7 h [10]: 896 nM; metabolised at 2 h, 5 µM [11]: 76%; concentration at 7 h [12]: < 10 nM; metabolised at 2 h, 25 µM [13]: 82%; metabolised at 2 h, 25 µM [14]: 14%; concentration at 7 h [15]: 682 nM; metabolised at 0.5 h, 25 µM [16]: 61%
CC[C@@H](C(=O)N[C@H](/C=C/C(=O)OC(C)C)C[C@@H]1CCNC1=O)n1cccc(NC(=O)c2cc(C)on2)c1=O	36000	–	–	–	–	–	–	EC50 [17]: 322 nM
CC[C@@H](C(=O)N[C@H](/C=C/C(=O)OC1CCCCC1)C[C@@H]1CCNC1=O)n1cccc(NC(=O)c2cc(C)on2)c1=O	23000	–	–	–	–	–	–	EC50 [17]: 313 nM
C#CC[C@@H](C(=O)N[C@H](/C=C(\C)C(=O)OCC)C[C@@H]1CCNC1=O)n1cccc(NC(=O)c2cc(C)on2)c1=O	12500	1460	–	–	–	–	–	–
C#CC[C@@H](C(=O)N[C@H](/C=C/C(=O)OCc1ccccc1)C[C@@H]1CCNC1=O)n1cccc(NC(=O)c2cc(C)on2)c1=O	300000	36	52	22 (≈ 37.6 µM)	18 10e-6 cm s-1	67	258	Free [18]: 13%; Free [19]: 25%; metabolised at 2 h, 25 µM [20]: 69%; concentration at 7 h [10]: 3 nM; metabolised at 2 h, 25 µM [13]: 51%; metabolised at 2 h, 25 µM [14]: 61%; concentration at 7 h [7]: 563 nM
CC[C@@H](C(=O)N[C@H](/C=C/C(=O)OC(C)(C)C)C[C@@H]1CCNC1=O)n1cccc(NC(=O)c2cc(C)on2)c1=O	45100	405	–	–	–	–	–	–
C#CC[C@@H](C(=O)N[C@H](/C=C/C(=O)OCC)C[C@@H]1CCNC1=O)n1cccc(NC(=O)c2cc(C)on2)c1=O [IMOCITRELVIR]	223000	58	40	377 (≈ 720 µM)	6 10e-6 cm s-1	45	396	Free [18]: 34%; Free [19]: 54%; metabolised at 2 h, 25 µM [20]: 79%; concentration at 7 h [10]: 57 nM; metabolised at 2 h, 25 µM [13]: 85%; metabolised at 2 h, 25 µM [14]: 12%; concentration at 7 h [7]: 248 nM; metabolised at 0.5 h, 25 µM [16]: 55%
CCOC(=O)/C=C/[C@H](C[C@@H]1CCNC1=O)NC(=O)[C@H](Cc1ccc(F)c(F)c1)n1cccc(NC(=O)c2cc(C)on2)c1=O	–	11	81	25 (≈ 40.9 µM)	35 10e-6 cm s-1	57	84	metabolised at 2 h, 25 µM [13]: 94%
C#CC[C@@H](C(=O)N[C@H](/C=C/C(=O)OC1CCCCCC1)C[C@@H]1CCNC1=O)n1cccc(NC(=O)c2cc(C)on2)c1=O	47000	–	–	–	–	–	–	EC50 [17]: 812 nM
CC[C@@H](C(=O)N[C@H](/C=C/C(=O)OC1CCC1)C[C@@H]1CCNC1=O)n1cccc(NC(=O)c2cc(C)on2)c1=O	170000	76	49	192 (≈ 356 µM)	10 10e-6 cm s-1	46	552	Free [18]: 33%; Free [19]: 42%; concentration at 7 h [7]: 222 nM
C#CC[C@@H](C(=O)N[C@H](/C=C/C(=O)OC1CCCCC1)C[C@@H]1CCNC1=O)n1cccc(NC(=O)c2cc(C)on2)c1=O	34000	–	–	–	–	–	–	EC50 [17]: 406 nM
Cc1cc(CCCOc2c(C)cc(-c3noc(C(F)(F)F)n3)cc2C)on1 [PLECONARIL]	–	136	–	–	–	–	–	–
Cc1cc(C(=O)Nc2cccn([C@@H](Cc3ccc(F)c(F)c3)C(=O)N[C@H](/C=C/C(=O)OC(C)C)C[C@@H]3CCNC3=O)c2=O)no1	–	78	56	21 (≈ 33.6 µM)	36 10e-6 cm s-1	57	582	Free [18]: 9%; metabolised at 4 h, 25 µM [21]: 16%; Free [19]: 19%; metabolised at 4 h, 25 µM [22]: 92%; concentration at 7 h [10]: 12 nM; concentration at 7 h [12]: 959 nM; metabolised at 4 h, 25 µM [23]: 87%; concentration at 7 h [15]: 815 nM
CC[C@@H](C(=O)N[C@H](/C=C/C(=O)OCc1ccccc1)C[C@@H]1CCNC1=O)n1cccc(NC(=O)c2cc(C)on2)c1=O	210000	64	56	41 (≈ 71.2 µM)	11 10e-6 cm s-1	69	150	Free [18]: 8%; Free [19]: 20%; metabolised at 2 h, 25 µM [13]: 27%; metabolised at 2 h, 25 µM [14]: 55%; concentration at 7 h [7]: 156 nM
C#CC[C@@H](C(=O)N[C@H](/C=C/C(=O)OC(C)C)C[C@@H]1CCNC1=O)n1cccc(NC(=O)c2cc(C)on2)c1=O	100000	–	–	–	–	–	–	EC50 [24]: 174 nM
C#CC[C@@H](C(=O)N[C@H](/C=C/C(=O)OC1CCCC1)C[C@@H]1CCNC1=O)n1cccc(NC(=O)c2cc(C)on2)c1=O	186000	174	59	15 (≈ 26.6 µM)	36 10e-6 cm s-1	76	750	Free [18]: 7%; Free [19]: 20%; concentration at 7 h [7]: 160 nM
